Consider nine compounds from ChEMBL document CHEMBL1126138, “Preparation and opioid activity of analogues of the analgesic dipeptide 2,6-dimethyl-L-tyrosyl-N-(3-phenylpropyl)-D-alaninamide” (J Med Chem, 1992).

Broadly, the ED50 is the dose at which the effect has come halfway, by size or by number of responders. For orientation: IC50 means the concentration at which inhibition is half-maximal. Read a low IC50 as higher potency.

The target of assay [1] is Delta-type opioid receptor (Rattus norvegicus) (UniProt P33533). Briefly: Ratio of IC50 of opioid receptor delta to IC50 opioid receptor mu.
Assay [2] concerns the target Kappa-type opioid receptor (Rattus norvegicus) (UniProt P34975). Briefly: Ratio of IC50 of opioid receptor kappa to IC50 opioid receptor mu.
The species named for assay [3] is Mus musculus. The experiment in a line: Analgesic activity evaluated in mice by writhing test (confidence limit). Format: functional.
The target in assay [4] is Delta-type opioid receptor (Rattus norvegicus, UniProt P33533). The experiment in a line: Binding ability towards opioid receptor delta expressed in homogenates of rat brain. Format: tissue-based.
The target of the next assay is Mu-type opioid receptor (Rattus norvegicus, UniProt P33535). The experiment in a line: Binding ability towards opioid receptor mu expressed in homogenates of rat brain. It is filed as tissue-based.
The subject of assay [5] is Mus musculus. The experiment in a line: Number of mice of those tested in which 10 mg/kg compound inhibited writhing. Format: functional. An outline of the steps:
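Mouse writhing test with a single 10 mg/kg dose of compound. The value is the count of mice whose writhing was inhibited, out of the number tested.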
A general note: An intraperitoneal irritant provokes the stretching counted in writhing tests.

The target in assay [6] is Delta-type opioid receptor (Rattus norvegicus) (UniProt P33533). The experiment in a line: Binding ability towards opioid receptor delta expressed in homogenates of rat brain at 100 nM concentration. Format: tissue-based. The method, boiled down:
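Rat brain homogenate, δ opioid binding site. Test compound at 100 nM. The value is the maximum percent displacement at that concentration.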

Mu-type opioid receptor, sequence (P33535 whole entry): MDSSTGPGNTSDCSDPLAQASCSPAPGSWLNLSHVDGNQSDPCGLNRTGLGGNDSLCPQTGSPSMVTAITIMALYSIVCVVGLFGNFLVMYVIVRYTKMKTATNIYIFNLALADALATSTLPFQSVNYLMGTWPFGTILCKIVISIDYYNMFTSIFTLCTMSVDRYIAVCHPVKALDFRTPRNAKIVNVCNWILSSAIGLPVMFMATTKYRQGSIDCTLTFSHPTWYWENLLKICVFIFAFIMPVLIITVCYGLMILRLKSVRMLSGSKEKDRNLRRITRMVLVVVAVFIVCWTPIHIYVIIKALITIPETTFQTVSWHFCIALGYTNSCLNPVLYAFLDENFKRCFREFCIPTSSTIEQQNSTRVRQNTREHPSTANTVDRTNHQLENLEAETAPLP
Delta-type opioid receptor, sequence (P33533 whole entry): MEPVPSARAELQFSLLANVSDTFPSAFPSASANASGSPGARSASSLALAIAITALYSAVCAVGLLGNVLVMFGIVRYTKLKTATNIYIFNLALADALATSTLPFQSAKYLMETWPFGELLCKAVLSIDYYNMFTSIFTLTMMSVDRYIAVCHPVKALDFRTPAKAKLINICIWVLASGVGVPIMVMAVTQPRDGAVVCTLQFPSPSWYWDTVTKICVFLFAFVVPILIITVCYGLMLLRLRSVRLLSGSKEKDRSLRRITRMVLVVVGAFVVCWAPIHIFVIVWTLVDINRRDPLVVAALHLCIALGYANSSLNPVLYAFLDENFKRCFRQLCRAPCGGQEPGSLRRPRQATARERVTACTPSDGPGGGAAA
Delta-type opioid receptor (Rattus norvegicus), sequence (P33533 whole entry): as above
Kappa-type opioid receptor (Rattus norvegicus), sequence (P34975 whole entry): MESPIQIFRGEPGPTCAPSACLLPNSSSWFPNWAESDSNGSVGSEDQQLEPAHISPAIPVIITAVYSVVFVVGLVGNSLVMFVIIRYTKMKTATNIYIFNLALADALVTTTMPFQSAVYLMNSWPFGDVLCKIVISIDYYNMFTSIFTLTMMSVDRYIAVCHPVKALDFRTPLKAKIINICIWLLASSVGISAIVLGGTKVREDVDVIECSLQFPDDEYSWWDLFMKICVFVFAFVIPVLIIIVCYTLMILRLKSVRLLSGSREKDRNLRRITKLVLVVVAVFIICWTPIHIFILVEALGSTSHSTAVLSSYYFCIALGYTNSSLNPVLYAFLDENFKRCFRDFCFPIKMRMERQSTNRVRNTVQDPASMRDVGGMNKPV

For the compound `Cc1cc(O)cc(C)c1C[C@H](N)C(=O)N[C@H](CO)COCCCc1ccccc1`, the Ratio turned out to be 139 in assay [1] and 3530 in assay [2]. In addition, the ED50 in the assay listed under Mus musculus [3] is 2.1 mg/kg. The figures for the IC50 (in assay [4]; on Mu-type opioid receptor) were 233 nM and 1.67 nM, respectively.
On to `Cc1cc(O)cc(C)c1C[C@H](N)C(=O)N[C@H](C)CNCCCc1ccccc1`, for which the Ratio in assay [1] came to 354; in assay [2], 2540. Also, the results for the IC50 (in assay [4]; at Mu-type opioid receptor) were 46 nM and 0.13 nM, respectively. In the assay on Mus musculus [5], this compound registered a No. of mice of 4.
In the same order, the values of `Cc1cc(O)cc(C)c1C[C@H](N)C(=O)N1CCCCC1CNCCCc1ccccc1` (some centres not stated) are 269, 222, 12.1 nM, 0.045 nM and 3.
As to `Cc1cc(O)cc(C)c1C[C@H](N)C(=O)N[C@H](C)C(=O)NCCCc1ccccc1`, the Ratio in assay [1] turned out to be 30.6; in assay [2] it was 2920. Further, in the assay filed under Mus musculus [3], it took a dose of 0.52 mg/kg to reach the 50% effect level (ED50). The IC50 in assay [4] came out at 3.98 nM; on Mu-type opioid receptor, 0.13 nM.
Consider `Cc1cc(O)cc(C)c1C[C@H](N)C(=O)NC(C)/C(F)=C/CCCc1ccccc1` (some centres not stated), for which the Ratio in assay [2] was determined as 1160. Besides, the 50% effective dose (ED50) in the assay listed under Mus musculus [3] worked out at 2.1 mg/kg. Also, the Displacement in assay [6] is 47.3%. The half-maximal inhibitory concentration (IC50) at Mu-type opioid receptor turned out to be 6.9 nM.
With `Cc1cc(O)cc(C)c1C[C@H](N)C(=O)N1CCCCC1COCCCc1ccccc1` (some centres not stated), the Ratio in assay [1] came out at 67.9; in assay [2], 173. Besides, the ED50 in the assay listed under Mus musculus [3] amounted to 2.1 mg/kg. Besides, the IC50 in assay [4] came out at 110 nM; on Mu-type opioid receptor, 1.62 nM.
As for `Cc1cc(O)cc(C)c1C[C@H](N)C(=O)NC(C)/C=C/CCCc1ccccc1` (some centres not stated), the Ratio in assay [2] was 1100. In the assay listed under Mus musculus [3], this compound gave a median effective dose (ED50) of 2.1 mg/kg. For the same compound, in assay [6], the Displacement was found to be 39.3%. In addition, on Mu-type opioid receptor, the half-maximal inhibitory concentration (IC50) amounted to 5.4 nM.
On to `Cc1cc(O)cc(C)c1C[C@H](N)C(=O)N[C@@H](COCCCc1ccccc1)COC(C)(C)C`, for which the values for the Ratio in assay [1] and in assay [2] were 10.3 and 282, respectively. The median effective dose (ED50) in the assay filed under Mus musculus [3] turned out to be 1.7 mg/kg. Further, the IC50 in assay [4] amounted to 340 nM; at Mu-type opioid receptor, 33 nM.
For `Cc1cc(O)cc(C)c1C[C@H](N)C(=O)N[C@H](C)COCCCc1ccccc1`, the values for the Ratio in assay [1] and in assay [2] were 42 and 2600, respectively. For the same compound, the IC50 in assay [4] amounted to 21 nM. In the assay with Mus musculus [5], this compound displayed a No. of mice of 3.
